The source of these data is ChEMBL document CHEMBL2413007, “Synthesis of polysubstituted benzofuran derivatives as novel inhibitors of parasitic growth” (Bioorg Med Chem, 2013).

The term IC50 denotes the point on the concentration scale where inhibition reaches its midpoint.

Experiment [1] concerns Trypanosoma brucei gambiense. The experiment is described as follows: Antitrypanosomal activity against Trypanosoma brucei gambiense Feo bloodstream form after 72 hrs by fluorescence assay. The experiment is classed as functional, organism-based. The essentials:
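Bloodstream forms of strain Feo grown in HMI9 with 10% FCS, 37 °C, 5% CO₂. Log-phase cells harvested by centrifugation (3000g) and used at once, seeded at 3 × 10⁴ cells/ml. Inhibitor concentration series, final DMSO ≤1%. Resazurin added after 72 h (final 45 µM), fluorescence (ex 530/em 590 nm) read 4 h later. Inhibition relative to untreated parasites; triplicates, experiment repeated twice.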

For a further experiment, the system named is Plasmodium falciparum. Put plainly: Antiplasmodial activity against erythrocytic stages of chloroquine-resistant Plasmodium falciparum FcB1/Columbia incubated for 24 hrs followed by [3H]-hypoxanthine addition measured after 24 hrs by liquid scintillation spectrometry. The experiment is classed as functional, organism-based. The method, boiled down:
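Asynchronous FcB1/Colombia cultured on human erythrocytes in RPMI 1640 + 8% heat-inactivated human serum, 37 °C, 3% CO₂/6% O₂/91% N₂. DMSO stocks 10 mM, two-fold serial dilutions; 1% parasitaemia, 1% final haematocrit. 24 h drug exposure, then 0.5 µCi [³H]-hypoxanthine per well, 24 h more; freeze-thaw, filter harvest, scintillation counting versus untreated same-plate control. IC50 from concentration–response curve; mean ± SD of several independent experiments; chloroquine control.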

A value given as a limit tells only on which side of the number the result lay.

As for `COc1ccc(-c2oc3ccccc3c2C(=O)c2ccccc2)cc1`, the concentration for half-maximal inhibition (IC50) in experiment [1] was 21.2 µM; in the experiment on Plasmodium falciparum, greater than 50 µM. Taken in the same sequence, the figures for `COc1ccc(-c2oc3ccccc3c2C(=O)c2ccc([N+](=O)[O-])cc2)cc1` were greater than 50 µM and greater than 50 µM. Turning to `COc1ccc(-c2oc3ccccc3c2C(=O)c2c(O)cc(OC)cc2OC)cc1`, the IC50 is 6.7 µM in experiment [1] and greater than 25 µM in the experiment on Plasmodium falciparum. Taken in the same sequence, the figures for `O=C(c1ccccc1)c1c(C2CC2)oc2ccccc12` were 20.9 µM and greater than 50 µM.

As for `O=C(c1ccccc1)c1c(-c2ccccc2)oc2ccccc12`, the IC50 in experiment [1] is 15.5 µM; in the experiment on Plasmodium falciparum it was greater than 50 µM.

For `O=C(c1ccc([N+](=O)[O-])cc1)c1c(-c2ccccc2)oc2ccccc12`, the IC50 (in experiment [1]; in the experiment on Plasmodium falciparum) was greater than 50 µM in each case.

Consider `COc1ccc(-c2oc3cccc(O)c3c2C(=O)c2ccccc2)cc1`, for which the IC50 in experiment [1] was 6.5 µM; in the experiment on Plasmodium falciparum, greater than 25 µM. Take `COc1ccc(C(=O)c2c(-c3ccc(OC)cc3)oc3cccc(O)c23)cc1`: the IC50 in experiment [1] was 7.7 µM; with Plasmodium falciparum it was greater than 25 µM. For `COc1ccc(-c2oc3cccc(O)c3c2C(=O)c2cccc3ccccc23)cc1`, the IC50 is 4.2 µM in experiment [1] and greater than 50 µM with Plasmodium falciparum. Regarding `CCOc1ccc2ccccc2c1C(=O)c1c(-c2ccc(OC)cc2)oc2cccc(O)c12`, the IC50 in experiment [1] was 1.5 µM; with Plasmodium falciparum it was greater than 25 µM. Consider `COc1ccc(C(=O)c2c(C3CC3)oc3cccc(O)c23)cc1`, for which the IC50 in experiment [1] is 3.7 µM; with Plasmodium falciparum, greater than 50 µM.

Take `O=C(c1cccc2ccccc12)c1c(C2CC2)oc2cccc(O)c12`: the half-maximal inhibitory concentration (IC50) was 4.6 µM in experiment [1] and greater than 50 µM with Plasmodium falciparum. Taken in the same sequence, the figures for `CCOc1ccc2ccccc2c1C(=O)c1c(C2CC2)oc2cccc(O)c12` were 2 µM and greater than 25 µM. Taken in the same sequence, the figures for `COc1ccc(-c2oc3cccc(OC)c3c2C(=O)c2ccccc2)cc1` were 11.8 µM and greater than 50 µM. For `COc1ccc(C(=O)c2c(-c3ccc(OC)cc3)oc3cccc(OC)c23)cc1`, the IC50 is 8.3 µM in experiment [1] and greater than 25 µM in the experiment with Plasmodium falciparum.

For the molecule `COc1ccc(-c2oc3cccc(OC)c3c2C(=O)c2cccc3ccccc23)cc1`, the IC50 in experiment [1] was 12.4 µM; in the experiment with Plasmodium falciparum, greater than 50 µM.

Regarding `COc1ccc(-c2oc3cccc(OC)c3c2C(=O)c2ccc(Cl)cc2)cc1`, the IC50 in experiment [1] was 5.5 µM; in the experiment with Plasmodium falciparum, greater than 50 µM.

Take `COc1ccc(-c2oc3cccc(OC)c3c2C(=O)c2ccc(OC(=O)C(C)(C)C)c(OC)c2)cc1`: the results for the IC50 (in experiment [1]; in the experiment with Plasmodium falciparum) were 8.4 µM and greater than 50 µM, respectively. In the case of `COc1ccc(-c2oc3cccc(OC)c3c2C(=O)c2c(OC)cc(OC)cc2OC)cc1`, the IC50 (in experiment [1]; with Plasmodium falciparum) was greater than 50 µM throughout. With `COc1ccc(-c2cc3c(OC(=O)c4ccccc4)cccc3o2)cc1`, the IC50 is 3.2 µM in experiment [1] and greater than 25 µM in the experiment on Plasmodium falciparum. Turning to `COc1ccc(C(=O)Oc2cccc3oc(-c4ccc(OC)cc4)cc23)cc1`, the IC50 is 1.8 µM in experiment [1] and 11.2 µM in the experiment on Plasmodium falciparum. The like results for `COc1ccc(-c2cc3c(OC(=O)c4c(O)cc(OC)cc4OC)cccc3o2)cc1` were, in that order, greater than 50 µM and 7.9 µM. Taken in the same sequence, the figures for `COc1ccc(-c2cc3c(OC(=O)c4cccc5ccccc45)cccc3o2)cc1` were 14.9 µM and greater than 50 µM. Taken in the same sequence, the figures for `CCOc1ccc2ccccc2c1C(=O)Oc1cccc2oc(-c3ccc(OC)cc3)cc12` were 7.7 µM and greater than 50 µM.

In the case of `COc1ccc(-c2cc3c(OC(=O)c4ccc(Cl)cc4)cccc3o2)cc1`, the IC50 is 1.5 µM in experiment [1] and greater than 25 µM in the experiment on Plasmodium falciparum. Taken in the same sequence, the figures for `COc1ccc(-c2cc3c(OC(=O)c4ccc([N+](=O)[O-])cc4)cccc3o2)cc1` were 1.7 µM and greater than 50 µM. Taken in the same sequence, the figures for `O=C(Oc1cccc2oc(C3CC3)cc12)c1ccccc1` were 14.7 µM and greater than 50 µM. Taken in the same sequence, the figures for `COc1ccc(C(=O)Oc2cccc3oc(C4CC4)cc23)cc1` were 2.7 µM and greater than 50 µM. In the case of `O=C(Oc1cccc2oc(C3CC3)cc12)c1cccc2ccccc12`, the IC50 was 12.6 µM in experiment [1] and greater than 50 µM in the experiment on Plasmodium falciparum. Consider `CCOc1ccc2ccccc2c1C(=O)Oc1cccc2oc(C3CC3)cc12`, for which the 50% inhibitory concentration (IC50) in experiment [1] was 6.4 µM; with Plasmodium falciparum, greater than 25 µM. As for `O=C(Oc1cccc2oc(C3CC3)cc12)c1ccc(Cl)cc1`, the IC50 in experiment [1] was 7.1 µM; with Plasmodium falciparum it was greater than 50 µM. Turning to `O=C(Oc1cccc2oc(C3CC3)cc12)c1ccc([N+](=O)[O-])cc1`, the results for the half-maximal inhibitory concentration (IC50) (in experiment [1]; in the experiment on Plasmodium falciparum) were 12.2 µM and greater than 50 µM, respectively. The like results for `O=C(Oc1cccc2oc(-c3ccccc3)cc12)c1ccccc1` were, in that order, 14 µM and greater than 25 µM.

As for `COc1ccc(C(=O)Oc2cccc3oc(-c4ccccc4)cc23)cc1`, the IC50 is 1.7 µM in experiment [1] and greater than 25 µM in the experiment on Plasmodium falciparum.

Take `O=C(Oc1cccc2oc(-c3ccccc3)cc12)c1cccc2ccccc12`: the IC50 is 21.3 µM in experiment [1] and greater than 25 µM with Plasmodium falciparum.

Regarding `CCOc1ccc2ccccc2c1C(=O)Oc1cccc2oc(-c3ccccc3)cc12`, the values for the IC50 (in experiment [1]; with Plasmodium falciparum) were 6.7 µM and greater than 50 µM, respectively. In the case of `O=C(Oc1cccc2oc(-c3ccccc3)cc12)c1ccc(Cl)cc1`, the IC50 in experiment [1] was 1.6 µM; in the experiment on Plasmodium falciparum, greater than 25 µM. Taken in the same sequence, the figures for `O=C(Oc1cccc2oc(-c3ccccc3)cc12)c1ccc([N+](=O)[O-])cc1` were 1.8 µM and greater than 25 µM. In the case of `Cc1cc(C)cc(-c2cc3c(OC(=O)c4ccccc4)cccc3o2)c1`, the IC50 in experiment [1] was 2 µM; in the experiment with Plasmodium falciparum, 6 µM.

In experiment [1], `N=C(N)c1ccc(OCCCCCOc2ccc(C(=N)N)cc2)cc1` [PENTAMIDINE] yielded a 50% inhibitory concentration (IC50) of 0.011 µM. In other words, the double-digit nanomolar range.
